IMP-1 inh-1: blocks Pseudomonas aeruginosa IMP-1 metallo-beta-lactamase. purified IMP-1, nitrocefin hydrolysis, epi-absorbance fluorescence. inhibition, % at 5.6 µM. 290,000 compounds, 0.45% hits. AID 1556;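 active = inhibition above the mean plus 3 SD of all compounds in the same screening run, cut at about 4.5% in these data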
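System: purified IMP-1; amount: IMP-1 0.2 nM before substrate addition; compound: single dose, 5.6 µM; times: 25 °C, 15 min preincubation, 25 min reaction; signal: Epi-absorbance via hydrolysed-nitrocefin quenching of white-plate fluorescence, 480/530 nm, EDTA stop; benchmarks: DMSO with and without IMP-1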
TRPML3 ag: activates the human TRPML3 channel; Q8TDD5; HEK293 TRPML3-YFP, Fluo-8 calcium fluorescence; 100% = the carbachol control signal; activation, % at 3 µM; 220,000 compounds, 0.29% hits;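 active = activation above its plate's cutoff, the mean activation of the plate's test wells plus 3 SD, cut at about 12% in these data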
Target sequence (Q8TDD5 whole entry, looked up): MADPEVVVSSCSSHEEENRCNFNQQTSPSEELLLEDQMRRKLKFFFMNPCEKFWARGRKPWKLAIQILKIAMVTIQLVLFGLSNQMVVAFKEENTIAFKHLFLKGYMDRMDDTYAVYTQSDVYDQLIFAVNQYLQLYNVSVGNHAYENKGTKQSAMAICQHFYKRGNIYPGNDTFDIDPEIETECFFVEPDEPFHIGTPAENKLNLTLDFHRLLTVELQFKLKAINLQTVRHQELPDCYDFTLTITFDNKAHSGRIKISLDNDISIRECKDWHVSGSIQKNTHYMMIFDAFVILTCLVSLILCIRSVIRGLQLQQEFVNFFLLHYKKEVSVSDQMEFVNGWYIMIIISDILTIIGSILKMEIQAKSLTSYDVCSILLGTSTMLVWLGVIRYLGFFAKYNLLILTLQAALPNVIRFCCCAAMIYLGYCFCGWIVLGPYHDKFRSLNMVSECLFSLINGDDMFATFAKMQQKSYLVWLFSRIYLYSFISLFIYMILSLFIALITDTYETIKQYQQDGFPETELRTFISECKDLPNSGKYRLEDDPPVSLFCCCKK
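Material: HEK293 cells stably carrying human TRPML3-YFP; compound dosing: single dose, 3 µM final nominal compound, 0.3% DMSO final; incubation: 1-h 37 °C dye load, 5-s basal, 120-s post-compound reads; technique: Fluo-8 intracellular calcium fluorescence, excitation 470-495 nm, emission 515-575 nm; read-out basis: percent activation from peak-to-basal fluorescence ratio, scaled between DMSO and carbachol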
VIM-2 inh: blocks Pseudomonas aeruginosa VIM-2 metallo-beta-lactamase | inhibition, % at 5.6 µM | 290,000 compounds, 0.89% hits | AID 1527 | purified VIM-2, nitrocefin hydrolysis, epi-absorbance fluorescence;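 active = inhibition above the mean of all tested compounds plus 3 SD, cutoff set per screening run, cut at about 7.5% in these data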;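 also: red hydrolysis product quenches plate fluorescence so inhibitors raise well fluorescence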
CRFR2-BP ag: CRF-BP/CRF-R2 complex agonism | HEK293 CRF-R2/CRF-BP, calcium dye fluorescence (FLIPR); percent of saturating CRF peptide response | 350,000 compounds, 0.46% hits | activation, % at 13.2 µM;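 active = activation of at least 50%, plus an integration ratio under a set limit after plate pattern correction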
zfTRPN1 agonist: agonists of zebrafish TRPN1 channel; HEK293 zebrafish TRPN1-YFP, Fluo-8 calcium fluorescence; 100% = response to 87 µM carbachol; activation, % at 3 µM; 220,000 compounds, 0.18% hits;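 active = activation above its plate's cutoff, the mean activation of test wells on that plate plus 3 SD, cut at about 19% in these data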
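Assay system: Zebrafish TRPN1-YFP in HEK293 cells | Incubation: Dye loading 1 h at 37 °C, then 30 min room temperature | Measured by: Kinetic Fluo-8 fluorescence, ex 470-495, em 515-575 nm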
CRFBP-R2 block: blocks CRF-induced signaling of the CRF-BP/CRF-R2 complex. HEK293 CRF-R2/CRF-BP, CRF-induced calcium fluorescence. inhibition, % at 11.8 µM. 350,000 compounds, 0.59% hits;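 active = inhibition of the ligand-induced calcium signal above about 50% at the single tested concentration, limit read from the data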
IMP-1 inh-2: blocks IMP-1 metallo-beta-lactamase in VIM-2 selectivity screen; shares compounds with VIM-2 inh; purified IMP-1, nitrocefin hydrolysis, epi-absorbance fluorescence; inhibition, % at 5.6 µM; 1,300 tested, under 10 active; AID 1856; call rule not given here
VIM-2 FRET ctr: inhibits VIM-2 in FRET assay to exclude epi-absorbance artifacts; shares compounds with VIM-2 inh; purified VIM-2, CCF2 FRET substrate hydrolysis; inhibition, % at 5.6 µM; 1,300 compounds, 23% hits;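 active = inhibition above the mean of all tested compounds plus 3 SD, cut at about 19% in these data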
TEM-1 counter: selectivity counter-screen for VIM-2 inhibitors: E. coli TEM-1 inhibitors; shares compounds with VIM-2 inh; Purified TEM-1, nitrocefin hydrolysis, epi-absorbance fluorescence; inhibition, % at 5.6 µM; 1,300 compounds, 3% hits; AID 1866;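 active = inhibition above that campaign's mean inhibition plus 3 SD, cut at about 0.46% in these data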
VIM-2 confirm 2: confirmation of P. aeruginosa VIM-2 metallo-beta-lactamase inhibitors; shares compounds with VIM-2 inh; purified VIM-2, nitrocefin hydrolysis, epi-absorbance; inhibition, % at 5.6 µM; 1,300 compounds, 96% hits; AID 2187;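 active = inhibition of the VIM-2 beta-lactamase enzyme above about 11% from the earlier first-round screen, limit read from the data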
Hits are given with their value. Sampled rows, rich in hits. Any-hit rate of the full collection: about 2.1%.

`O=c1c2ccccc2oc2cc(NCCCN3CCOCC3)ccc12` gave IMP-1 inh-1 inactive, VIM-2 inh 17, CRFR2-BP ag inactive, CRFBP-R2 block inactive, IMP-1 inh-2 inactive, VIM-2 FRET ctr inactive, TEM-1 counter inactive and VIM-2 confirm 2 22.
Screening O=C(O)C1C2CCC(C2)C1C(=O)N1CCCC1 (stereo not drawn) returned IMP-1 inh-1 inactive, VIM-2 inh inactive, CRFR2-BP ag inactive and CRFBP-R2 block inactive.
`COCCCNC(=O)c1cc2c(=O)n3cccc(C)c3nc2n(C(C)C)c1=N` gave IMP-1 inh-1 inactive, TRPML3 ag inactive, VIM-2 inh 13, CRFR2-BP ag inactive, zfTRPN1 agonist inactive, CRFBP-R2 block inactive, IMP-1 inh-2 inactive, VIM-2 FRET ctr inactive, TEM-1 counter 1.1 and VIM-2 confirm 2 28.
COc1cc2ccccc2nn1 was read as IMP-1 inh-1 inactive, TRPML3 ag inactive, VIM-2 inh inactive, CRFR2-BP ag inactive, zfTRPN1 agonist inactive and CRFBP-R2 block inactive.
`CC(/C=N/n1c(-c2ccco2)n[nH]c1=S)=C\c1ccccc1` gave IMP-1 inh-1 inactive, TRPML3 ag inactive, VIM-2 inh 13, CRFR2-BP ag inactive, zfTRPN1 agonist inactive, CRFBP-R2 block inactive, IMP-1 inh-2 inactive, VIM-2 FRET ctr 40, TEM-1 counter inactive and VIM-2 confirm 2 23.
Screening COc1ccc(C(=O)Nc2cc(C(C)=O)c(C)oc2=O)cc1 returned IMP-1 inh-1 inactive, TRPML3 ag inactive, VIM-2 inh inactive, CRFR2-BP ag inactive, zfTRPN1 agonist inactive and CRFBP-R2 block inactive.
For O=c1[nH]c2cc3c(cc2cc1CN(Cc1cccnc1)C(=S)NCc1ccco1)OCCO3 the results were IMP-1 inh-1 inactive, TRPML3 ag inactive, VIM-2 inh 18, CRFR2-BP ag inactive, zfTRPN1 agonist inactive, CRFBP-R2 block inactive, IMP-1 inh-2 inactive, VIM-2 FRET ctr inactive, TEM-1 counter inactive and VIM-2 confirm 2 inactive.
CN1/C(=C\C=N\O)C(C)(C)c2ccccc21 was read as IMP-1 inh-1 inactive, TRPML3 ag inactive, VIM-2 inh inactive, CRFR2-BP ag inactive, zfTRPN1 agonist inactive and CRFBP-R2 block inactive.
`COc1ccccc1N1CCN(C(=O)CN2C(=O)c3ccccc3S2(=O)=O)CC1` gave IMP-1 inh-1 inactive, TRPML3 ag inactive, VIM-2 inh inactive, CRFR2-BP ag inactive, zfTRPN1 agonist inactive and CRFBP-R2 block inactive.
O=c1[nH]nc(-c2ccc(NCCCO)c([N+](=O)[O-])c2)c2ccccc12 was read as IMP-1 inh-1 inactive, VIM-2 inh 24.0, CRFR2-BP ag inactive, CRFBP-R2 block inactive, IMP-1 inh-2 inactive, VIM-2 FRET ctr inactive, TEM-1 counter inactive and VIM-2 confirm 2 33.5.
`COc1cc2oc3ccccc3c(=O)c2cc1OC` gave IMP-1 inh-1 inactive, VIM-2 inh 14.2, CRFR2-BP ag inactive, CRFBP-R2 block inactive, IMP-1 inh-2 inactive, VIM-2 FRET ctr inactive, TEM-1 counter inactive and VIM-2 confirm 2 18.3.
Screening O=C(COC(=O)c1c[nH]c2ccccc12)Nc1ccc([N+](=O)[O-])cc1 returned CRFR2-BP ag inactive and CRFBP-R2 block inactive.
`COC(=O)c1cc(Nc2cc(C)nc3ncnn23)cc(C(=O)OC)c1` gave IMP-1 inh-1 inactive, TRPML3 ag inactive, VIM-2 inh 15, CRFR2-BP ag inactive, zfTRPN1 agonist inactive, CRFBP-R2 block inactive, IMP-1 inh-2 inactive, VIM-2 FRET ctr inactive, TEM-1 counter inactive and VIM-2 confirm 2 35.
`CCCc1cc(N2CCN(C(=O)c3ccco3)CC2)n2c(nc3ccccc32)c1C#N` gave IMP-1 inh-1 inactive, TRPML3 ag inactive, VIM-2 inh 14, CRFR2-BP ag inactive, zfTRPN1 agonist inactive, CRFBP-R2 block inactive, IMP-1 inh-2 inactive, VIM-2 FRET ctr inactive, TEM-1 counter inactive and VIM-2 confirm 2 28.
`CCOC(=O)c1cnc2c(CC)cccc2c1NCCCN1CCOCC1` gave IMP-1 inh-1 inactive, VIM-2 inh 24.4, CRFR2-BP ag inactive, CRFBP-R2 block inactive, IMP-1 inh-2 inactive, VIM-2 FRET ctr inactive, TEM-1 counter inactive and VIM-2 confirm 2 32.6.
Screening CCOC(=O)c1cnc2ccc(OCC)cc2c1NCCCN1CCOCC1 returned IMP-1 inh-1 inactive, VIM-2 inh 32, CRFR2-BP ag inactive, CRFBP-R2 block inactive, IMP-1 inh-2 inactive, VIM-2 FRET ctr inactive, TEM-1 counter inactive and VIM-2 confirm 2 45.
CN(CC1CCCN(CCc2ccc(Cl)cc2)C1)C(=O)c1ccco1 (stereo not drawn) was read as IMP-1 inh-1 inactive, VIM-2 inh inactive, CRFR2-BP ag inactive and CRFBP-R2 block inactive.
`CCOC(=O)c1cc(CC)sc1NC(=O)CN1C(=O)C(=O)N(CC(C)C)C1=O` gave CRFR2-BP ag inactive and CRFBP-R2 block inactive.
For Cc1cc(OCC(=O)NCc2cccnc2)c2c(C)c(C)c(=O)oc2c1 the results were IMP-1 inh-1 inactive, VIM-2 inh 22, CRFR2-BP ag inactive, CRFBP-R2 block inactive, IMP-1 inh-2 inactive, VIM-2 FRET ctr inactive, TEM-1 counter inactive and VIM-2 confirm 2 31.
CCNc1nc(NCC)nc(OCCOC(=O)c2ccccc2)n1 was read as IMP-1 inh-1 inactive, TRPML3 ag inactive, VIM-2 inh inactive, CRFR2-BP ag inactive, zfTRPN1 agonist inactive and CRFBP-R2 block inactive.
Screening COC(=O)c1ccsc1NS(=O)(=O)c1ccccc1 returned IMP-1 inh-1 inactive, VIM-2 inh inactive, CRFR2-BP ag inactive and CRFBP-R2 block inactive.
`CC(=O)c1cc(NC(=O)c2cccc(C(F)(F)F)c2)c(=O)oc1C` gave IMP-1 inh-1 inactive, TRPML3 ag inactive, VIM-2 inh inactive, CRFR2-BP ag inactive, zfTRPN1 agonist inactive and CRFBP-R2 block inactive.
Screening Cc1nnsc1NC(=O)OCc1ccc(Cl)cc1Cl returned IMP-1 inh-1 inactive, TRPML3 ag inactive, VIM-2 inh inactive, CRFR2-BP ag inactive, zfTRPN1 agonist inactive and CRFBP-R2 block inactive.

From PubChem BioAssay
